According to the EternaBench riboswitch data:

Test system: MS2 coat protein
Assay: apparent Kd, MS2 coat protein; higher = weaker binding; RNA-MaP array; FMN 200 µM where present
Procedure, shortened: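 Green signal was scaled to red-channel RNA signal and control-cluster median Fmax, and the apparent Kd was taken as the median of filtered per-cluster binding-curve fits. The binding series used SNAP-549-labelled MS2 coat protein from 0.7 or 1.5 nM, doubling to 3 µM, on designs transcribed by stalled E. coli RNA polymerase on Illumina sequencing-chip clusters. Each series ran without and then with constant ligand in 100 mM Tris-HCl pH 7.5, 80 mM KCl, 4 mM MgCl2, BSA, DTT, yeast tRNA and Tween-20.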

[1] = designed as: OFF switch for flavin mononucleotide, no ligand
[2] = ligand present: flavin mononucleotide, designed as: OFF switch for flavin mononucleotide
[3] = designed as: ON switch for flavin mononucleotide, no ligand
[4] = ligand present: flavin mononucleotide, designed as: ON switch for flavin mononucleotide

Sequence | apparent Kd [1] [nM] | apparent Kd [2] [nM] | apparent Kd [3] [nM] | apparent Kd [4] [nM]
CCAUAAAUGAUCCAUUUUUACUACAUGAGGAUCACCCAUGUGCAGGAUAUCGUGAAAGUUAAAUACGAGAAGGGCAAGAACUGC | 218 | 230 | – | –
UGUUGUAUUACAGGAUAUCUAGUAUAUUUAUUUAGAGAAGGGUAUUCACAUGAGGAUCACCCAUGUAUAUACGAGGAAGUUGUG | – | – | 41.1 | 40.2
GCACUCAAGUUAGGAUAUGGAUCGGAAAACGAUCCAGAAGGAAUAUGGGAACAUGAGGAUCACCCAUGUUCCACAAACGAGUGC | – | – | 40.9 | 22.1
CCAGCGUAUGUGAGGAUAUGCUGGUCCUUGGAUCAGCAGAAGGCACAUGAGGAUCACCCAUGUGAGAGCGUUGG | 25.7 | 197 | – | –
UGAGCGACCACAGGAUAUACUUAGGAAGACCGAGUAGAAGGGUGGAAGAGCGUGCAGUGACAUGAGGAUCACCCAUGUGGUUGU | – | – | 156 | 70.1
CGGUAAACCACAGGAUAUGGCUAGUAUAACUAGCCAGAAGGGUGGUCGAAACCAUGUAAAUACAUGAGGAUCACCCAUGUAUCC | – | – | 496 | 47.6
CUCGUCUGGAAACGGAGCGGCCAACAUGAGGAUCACCCAUGUGAGGAUAUGCCUACUAAAAGUAGGCAGAAGGCGCAAUUGGCA | 20.3 | 36 | – | –
GGAUGACAAAGUCAUCCAAUACGAACAUGAGGAUCACCCAUGUAGGAUAUGCUACUCAAAGAGUAGCAGAAGGACAUGUGUCUU | 30 | 143 | – | –
AUCAGCCCGUCAGGAUAUACGUCACUGCGUCAGCAGUGUGGUAAGAUCACAUGAGGAUCACCCAUGUAGAAGGGACGAGCUGAU | 14.2 | 261 | – | –
GCCACGUCAGGAUAUCUGAUGUCUAACUUCGGUUAGACAUCAGAGAAGGGACAUGAGGAUCACCCAUGUGGCAA | 264 | 177 | – | –
GCCAUCACAUGAGGAUAUGCUCCCGUUUCGGGAGCAGAAGGCAUGUCAUCAGACAUGAGGAUCACCCAUGUAGUUAAGAUGGCA | – | – | 361 | 15.1
AUUAUUGACAUAGGAUAUUGUUACAUGAGGAUCACCCAUGUUAUUUGGGAACUAGGAAUAUUUUACAAGAAGGAUGUUGUUAAA | – | – | 91 | 79.3
CUUCGACAUGAGGAUCACCCAUGUCAGGAUAUUGUUUAUCUGGUUUUUUACAGAUAUGCAAGAAGGGAUGUGUU | 28.5 | 23.1 | – | –
ACCGUCCUCGUCAGGAUAUGUAUUGACUCUCCGAUACAGAAGGGACAUGAGGAUCACCCAUGUCCGGGACCUUA | 18.2 | 21.7 | – | –
AUUGAUGUUGAGGAUAUGCUUUUAUUUGUUCUUGCAGAAGGCGAUACAUGAGGAUCACCCAUGUUCAUGGAAGU | 51.6 | 46.6 | – | –
AUUGUGUGAGGAUAUUAGCAGUAGACGAAUGGAGUCGUGGCUGAGAAGGCACAUGAGGAUCACCCAUGUUCCUU | – | 88.3 | – | –
GGGCGACAUGAGGAUCACCCAUGUAAGGAUAUACAACUGCCCACUAAAAUCUGGGCUGGUAGAAGGUGCAGAAA | 35.7 | 42.8 | – | –
UCGCUGCGAGGAUAUACAUGAGGAUCACCCAUGUGCGGGUCCGGGUUUUCGUCCAUUAGUAGAAGGCGCAGUGA | 369 | 46.5 | – | –
UGGUACUAGGGAGGAUAUGGGAAGAUACAUGAGGAUCACCCAUGUUUAAGAAUGCCGAGAGGCAACUAGAAGGCCUUAGUACCU | – | – | 504 | 20.8
GACUCGAAUGUAGGAUAUGCUGAGGAAUACUCAGCAGAAGGACAUGAGGAUCACCCAUGUAAAUGAGUGAAUAAUAAACGAGUC | 1410 | 197 | – | –
AGGGUACAUGAGGAUCACCCAUGUGGGUCGGUCGCAGGAUAUGCCCGUGGGCGCUGGCGGGCAGAAGGGUGCCGAA | – | – | 313 | 45
CCACGGUAUGUAGGAUAUGCAUAGCAUUGCUAUGCAGAAGGACAUGAGGAUCACCCAUGUAUGUAUUCCAUACUAAUCCCGUGU | 6.29 | 5.9 | – | –
AGCUAGCUAGGAUAUGCGUAAAUGUCGAAAGACGUAUUGGGACAUGAGGAUCACCCAUGUAGAAGGAGCUAGCA | 29.1 | 54.5 | – | –
UUACGUCCCGUUUACAUGAGGAUCACCCAUGUCGAAAGACAUGAGGAUAUGCUACCUAAUUGGUAGCAGAAGGCAUGGACGUCG | – | – | 306 | 312

Sequence | apparent Kd [1] [nM] | apparent Kd [2] [nM] | apparent Kd [3] [nM] | apparent Kd [4] [nM]
CCACCAAUCGAGAAGGGCCCAUGUGCUACAUCGGCAGGAUAUCGACAUGAGGAUCACCCAUGUUGGCGAUCCUUUUUGGCGGAC | 176 | 35.9 | – | –
CCGUGGCAAGGAUAUACGUAGGAGAGGAAGGCAAGAGAAGGACAUGAGGAUCACCCAUGUAGAAGGUGCAGAUC | 56.5 | 56.5 | – | –
GCGUUGAACGAGAAGGCCAAUACAUGAGGAUCACCCAUGUUGUGAUGUUUUGGAGGAUAUCGAUCGUCGUCUCAUGAGCAACGC | 7.47 | 10.2 | – | –
UUUUUAUUUGAAGGAUAUACUUAACAUGAGGAUCACCCAUGUGGUGUUGUGAGUGAGUGAGUUUAGUAGAAGGUCAAUUAUUUU | 373 | 703 | – | –
GGAGCCGACACUGAGGAUAUUCAUAUUAAAACAUGAGGAUCACCCAUGUAGGCCAGAAGGCCUUGGGAGAAGGCAGGCCGGCUCG | – | – | 377 | 26.5
UGGUACUAGGGAGGAUAUGGGAAGAUACAUGAGGAUCACCCAUGUUUAAGAAUGCCAAGAGGCAACUAGAAGGCCCUAGUACCU | – | – | 384 | 17.8
AAUUGGCUCGCGCAGGAUAUGGAUCAUUCCACAUGAGGAUCACCCAUGUUAAGGAGCCUUUGCAUCCAGAAGGGUGCUGGUCUUU | – | – | 41.2 | 14.6
UUAAACGGAGGAUAUACAUUUUUUUUAUUAUCCUCAUUAAAACAUGAGGAUCACCCAUGUAGAAGGCCGAAAUU | 79.6 | 292 | – | –
AAACAUGUCCGAGGAUAUCUGGAAACAUUUCCGAGAGAAGGCGGACAUGAGGAUCACCCAUGUCUCUCCUCAUCAAAUCCAAGU | 8.44 | 80.7 | – | –
AAGUUCUGUGAGAAGGCGCCCUUUGCGGUUGGGCGAGGAUAUCACAUGAGGAUCACCCAUGUCGGUGCAUCAGACAGCGUAUUU | 810 | 156 | – | –
GCGGUACAUGAGGAUCACCCAUGUCAGGAUAUCCGCUGUUUGUCGAUUGGCGGGCGGUGGAGAAGGGACCUCGC | 80.4 | 81.6 | – | –
AACGCGUCAGGAUAUGCCAUAAAUUACGUAGUACGACCAUAGUAGAAGGGACAUGAGGAUCACCCAUGUGGGUA | 177 | 137 | – | –
AACAGUAGAGGAUAUACAUGAGGAUCACCCAUGUGAUAUUUACGUGGCGUACCACGAAGUAGAAGGCUACUGGA | 30.7 | 265 | – | –
AGAUCAGUCUGAGUGCCUCGCGCGAGAAGGUACAGUGUUGUCCUGUUACAUGAGGAUCACCCAUGUAAGGAUAUCGCCGAGGAG | 7.86 | 28.4 | – | –
GGUACCUUCACAGGAUAUGCUAUCGUUUCGGUAGCAGAAGGGUGAUACAUGAGGAUCACCCAUGUGGUGCCAGGGCGUGAGCCC | – | – | 842 | 329
GUGCUCGUGUAAGGAUAUGCAGCCGUUUCGGCUGCAGAAGGUACUAUAAUACAUGAGGAUCACCCAUGUCUCUAUAGUUUGGUG | – | – | 27.4 | 33.1
UGGUCAUCAUCAGGAUAUUAACGUGGGCUACAUUAAGAAGGGAUAGUGGGAGAGGAAGUGAAACAUGAGGAUCACCCAUGUUGU | – | – | 13.5 | 11.3
CGCUACGUUUCGUAGCAGCUAGGUGAGGAUAUUCAAUUUUUCACAUGAGGAUCACCCAUGUAUGUGAAGAAGGCGCCUAGAAAC | – | – | 10.8 | 4.81
CUUUUGUGAGGAUAUCUGGCUUCGAUCGUGAGAUCGAGGCUAGAGAAGGCACAUGAGGAUCACCCAUGUACCUC | 24.3 | 149 | – | –
AAUUAAUUAAUUAAUAUACAUGAGGAUCACCCAUGUAAGAUCAAGGAUAUCAGCUCGAUUAGAGCUGAGAAGGUGAUCACAUGU | – | – | 357 | 501
CCUCCCUGAGGAUAUCCACCCUCAUACAUGAGGAUCACCCAUGUUCAACCCUGGGUUCCCGGAGAAGGCAGCCUCC | 706 | 650 | – | –
UGAAAUCAUGUAGGAUAUGCAUGGCGAAGCUACGCAGAAGGACAUGAGGAUCACCCAUGUUAUAGCUACCCAGUUCGGUGGCAG | 46.2 | 174 | – | –
CCUCCAUCAUGAGGAUAUGGCACCUUAUUGGUGCCAGAAGGCAUGUCUUUUGACAUGAGGAUCACCCAUGUAAUAAAUUGGAGG | – | – | 1280 | 127
GCACUGCAGCGGCGCACGAGACAUGAGGAUCACCCAUGUGACAGAAGGGACUUGUUAAAGGUAGGUCAGGAUAUGUCUUAAAAG | – | – | 219 | 65.8
